Reference: PMC6980386 (Traffic (Copenhagen, Denmark), 2019)
Entries after “also recorded” stand apart in the source; their conditions may differ.

Assays:
huCD4_1–32-YFP N2A = huCD4_1–32-YFP N2A (Homo sapiens, UniProt P01730, N2A); assay: CADA inhibition of huCD4_1–32-YFP secretion; assay type: cell-based
Method in brief: (§1)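 HEK293T cells were grown in DMEM with 10% FBS and 10 mM HEPES, seeded and left to adhere overnight, then transiently transfected with plasmid by Lipofectamine. Test compound was added 6 h after transfection as a 1:5 serial dilution (50 to 0.016 μM) for 48 h. Secreted YFP in the supernatant was captured on GFP-Trap magnetic beads for 1 h, washed with PBS and measured by flow cytometry. IC50 is the concentration that halves the signal relative to the untreated control, taken from a four-parameter fit of at least three replicate experiments. FC is the mutant mean IC50 divided by the WT mean IC50.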

huCD4_1–32-YFP V5A = huCD4_1–32-YFP V5A (Homo sapiens, UniProt P01730, V5A); assay: CADA inhibition of huCD4_1–32-YFP secretion; assay type: cell-based
Method in brief: as §1

mouse CD4 (mCD4) = conditions: cell surface expression of mCD4; cited from earlier work
FL huCD4 K26A = FL huCD4 K26A (Homo sapiens, UniProt P01730, K26A); assay: CADA down-modulation of cellular huCD4; assay type: cell-based
Method in brief: (§2)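 HEK293T cells, seeded overnight in DMEM with 10% serum, 1 mM sodium pyruvate and 0.075% NaHCO₃, were lipofected with full-length human CD4 (WT or mutant). Test compound in DMSO was added 6 h post-transfection as 1:5 serial dilutions (50–0.016 μM) for 48 h. Surface CD4 was stained with FITC/APC anti-CD4 (SK3) and read by flow cytometry. IC50 is 50% of the untreated signal, from four-parameter fits of ≥3 replicate experiments. FC is mutant/WT mean IC50.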

truncated huCD4 D1D2 WT = truncated huCD4 D1D2 WT (Homo sapiens, UniProt P01730); assay: Cell-free in vitro translation and translocation; assay type: biochemical
Method in brief: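 Truncated huCD4 D1D2 (lacking glycosylation sites and membrane anchor) was made by PCR and transcribed with T7. Proteinase K protection ran 30 min on ice and was quenched with PMSF. Products were separated by SDS-PAGE and imaged by phosphor imaging. The SP-cleaved band was normalised to the matching control. Data are from 2–5 independent experiments, compared with WT by Welch t test.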

huCD4_1–32-YFP A21V = huCD4_1–32-YFP A21V (Homo sapiens, UniProt P01730, A21V); assay: CADA inhibition of huCD4_1–32-YFP secretion; assay type: cell-based
Method in brief: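 HEK293T cells were lipofected with human CD4 residues 1–32 fused to the N-terminus of YFP (secreted, no membrane anchor). Test compound was added 6 h post-transfection as 1:5 serial dilutions (50–0.016 μM) for 48 h. Supernatant was captured on GFP-Trap magnetic beads for 1 h, washed in PBS, and YFP was read by flow cytometry. IC50 is 50% of the untreated control, from four-parameter fits of ≥3 replicate experiments. FC is mutant/WT mean IC50.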

FL huCD4 F7A = FL huCD4 F7A (Homo sapiens, UniProt P01730, F7A); assay: CADA down-modulation of cellular huCD4; assay type: cell-based
Method in brief: as §2

FL huCD4 G31A = FL huCD4 G31A (Homo sapiens, UniProt P01730, G31A); assay: CADA down-modulation of cellular huCD4; assay type: cell-based
Method in brief: as §2

[1] = biological target: truncated huCD4 D1D2 K27A (Homo sapiens, UniProt P01730, K27A); assay: Cell-free in vitro translation and translocation; assay type: biochemical; conditions: 15 μM CADA
Method in brief: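 Proteinase K protection 30 min on ice, quenched with PMSF. Pellets washed in low-salt buffer (HEPES pH 7.6), then SDS-PAGE and phosphor imaging. Translocation normalised to untreated WT. Two to five independent experiments; Welch's t test.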

huCD4_1–32-YFP K26A = huCD4_1–32-YFP K26A (Homo sapiens, UniProt P01730, K26A); assay: CADA inhibition of huCD4_1–32-YFP secretion; assay type: cell-based
Method in brief: as §1

huCD4_1–32-YFP L16A = huCD4_1–32-YFP L16A (Homo sapiens, UniProt P01730, L16A); assay: CADA inhibition of huCD4_1–32-YFP secretion; assay type: cell-based
Method in brief: as §1

huCD4_1–32-YFP V28A = huCD4_1–32-YFP V28A (Homo sapiens, UniProt P01730, V28A); assay: CADA inhibition of huCD4_1–32-YFP secretion; assay type: cell-based
Method in brief: as §1

huCD4_1–32-YFP L10A = huCD4_1–32-YFP L10A (Homo sapiens, UniProt P01730, L10A); assay: CADA inhibition of huCD4_1–32-YFP secretion; assay type: cell-based
Method in brief: as §1

FL huCD4 P20L = FL huCD4 P20L (Homo sapiens, UniProt P01730, P20L); assay: CADA down-modulation of cellular huCD4; assay type: cell-based; conditions: HEK293T, 48h
Method in brief: as §2

huCD4_1–32-YFP V13A = huCD4_1–32-YFP V13A (Homo sapiens, UniProt P01730, V13A); assay: CADA inhibition of huCD4_1–32-YFP secretion; assay type: cell-based
Method in brief: as §1

FL huCD4 R8E = FL huCD4 R8E (Homo sapiens, UniProt P01730, R8E); assay: CADA down-modulation of cellular huCD4; assay type: cell-based; conditions: HEK293T, 48h
Method in brief: as §2

FL huCD4 L19A = FL huCD4 L19A (Homo sapiens, UniProt P01730, L19A); assay: CADA down-modulation of cellular huCD4; assay type: cell-based
Method in brief: as §2

huCD4_1–32-YFP G4A = huCD4_1–32-YFP G4A (Homo sapiens, UniProt P01730, G4A); assay: CADA inhibition of huCD4_1–32-YFP secretion; assay type: cell-based
Method in brief: as §1

huCD4_1–32-YFP Q24A = huCD4_1–32-YFP Q24A (Homo sapiens, UniProt P01730, Q24A); assay: CADA inhibition of huCD4_1–32-YFP secretion; assay type: cell-based
Method in brief: as §1

huCD4_1–32-YFP R3A = huCD4_1–32-YFP R3A (Homo sapiens, UniProt P01730, R3A); assay: CADA inhibition of huCD4_1–32-YFP secretion; assay type: cell-based
Method in brief: as §1

FL huCD4 V13A = FL huCD4 V13A (Homo sapiens, UniProt P01730, V13A); assay: CADA down-modulation of cellular huCD4; assay type: cell-based
Method in brief: as §2

FL huCD4 A21V = FL huCD4 A21V (Homo sapiens, UniProt P01730, A21V); assay: CADA down-modulation of cellular huCD4; assay type: cell-based
Method in brief: as §2

[2] = + less, − more sensitive to CADA
[3] = read-out: Secreted YFP IC50 (μM) Mean, HEK293T, CADA 48h
[4] = read-out: Cellular huCD4 IC50 (μM) Mean, HEK293T, CADA 48h

C=C1CN(S(=O)(=O)c2ccc(C)cc2)CCCN(Cc2ccccc2)CCCN(S(=O)(=O)c2ccc(C)cc2)C1 [CADA, Cyclotriazadisulfonamide]
Secreted YFP FC (fold change of mean IC50 relative to WT) (huCD4_1–32-YFP N2A; [2]): −3.3 | IC50 (huCD4_1–32-YFP N2A; [3]): 0.39 µM | Secreted YFP FC (fold change of mean IC50 relative to WT) (huCD4_1–32-YFP V5A; [2]): −3.8 | IC50 (huCD4_1–32-YFP V5A; [3]): 0.33 µM | sensitivity of mouse CD4 to CADA (mouse CD4 (mCD4)): not affected by CADA; also recorded: completely resistant to CADA | Cellular huCD4 FC (fold change of mean IC50 relative to WT) (FL huCD4 K26A; [2]): +2.7 | IC50 (FL huCD4 K26A; [4]): 1.44 µM | inhibition of translocation by CADA (truncated huCD4 D1D2 WT; 15 μM CADA vs DMSO, rabbit reticulocyte lysate, ovine microsomes): 75% | effect of CADA on co-translational translocation (truncated huCD4 D1D2 WT; increasing doses of CADA): dose-dependently prevented by CADA | Secreted YFP FC (fold change of mean IC50 relative to WT) (huCD4_1–32-YFP A21V; [2]): −1.6 | IC50 (huCD4_1–32-YFP A21V; [3]): 0.77 µM | Cellular huCD4 FC (fold change of mean IC50 relative to WT) (FL huCD4 F7A; [2]): −4.2 | IC50 (FL huCD4 F7A; [4]): 0.13 µM | Cellular huCD4 FC (fold change of mean IC50 relative to WT) (FL huCD4 G31A; [2]): +1.3 | IC50 (FL huCD4 G31A; [4]): 0.72 µM | sensitivity of translocation towards CADA compared to WT [1]: significantly reduced sensitivity to CADA | Secreted YFP FC (fold change of mean IC50 relative to WT) (huCD4_1–32-YFP K26A; [2]): >+39 | IC50 (huCD4_1–32-YFP K26A; [3]): > 50 µM | Secreted YFP FC (fold change of mean IC50 relative to WT) (huCD4_1–32-YFP L16A; [2]): −3.2 | IC50 (huCD4_1–32-YFP L16A; [3]): 0.4 µM | Secreted YFP FC (fold change of mean IC50 relative to WT) (huCD4_1–32-YFP V28A; [2]): −1.8 | IC50 (huCD4_1–32-YFP V28A; [3]): 0.72 µM | Secreted YFP FC (fold change of mean IC50 relative to WT) (huCD4_1–32-YFP L10A; [2]): −2.1 | IC50 (huCD4_1–32-YFP L10A; [3]): 0.6 µM | sensitivity to CADA (FL huCD4 P20L): completely resistant to CADA | Secreted YFP FC (fold change of mean IC50 relative to WT) (huCD4_1–32-YFP V13A; [2]): −2.8 | IC50 (huCD4_1–32-YFP V13A; [3]): 0.46 µM | sensitivity to CADA (FL huCD4 R8E): reduced sensitivity to CADA | Cellular huCD4 FC (fold change of mean IC50 relative to WT) (FL huCD4 L19A; [2]): +1.9 | IC50 (FL huCD4 L19A; [4]): 1.04 µM | Secreted YFP FC (fold change of mean IC50 relative to WT) (huCD4_1–32-YFP G4A; [2]): −1.4 | IC50 (huCD4_1–32-YFP G4A; [3]): 0.91 µM | Secreted YFP FC (fold change of mean IC50 relative to WT) (huCD4_1–32-YFP Q24A; [2]): +3.3 | IC50 (huCD4_1–32-YFP Q24A; [3]): 4.22 µM | Secreted YFP FC (fold change of mean IC50 relative to WT) (huCD4_1–32-YFP R3A; [2]): +1.6 | IC50 (huCD4_1–32-YFP R3A; [3]): 1.99 µM | Cellular huCD4 FC (fold change of mean IC50 relative to WT) (FL huCD4 V13A; [2]): −3.9 | IC50 (FL huCD4 V13A; [4]): 0.14 µM | Cellular huCD4 FC (fold change of mean IC50 relative to WT) (FL huCD4 A21V; [2]): +1.6 | IC50 (FL huCD4 A21V; [4]): 0.87 µM
